From PubChem
An excerpt weighted towards active compounds, which were near 3% of everything screened.
NPY Y2 blocker = NPY-Y2 (human) receptor antagonism; P49146; NPY-Y2 expressing cells, antagonist mode; inhibition, % at 2.7 µM; 140,000 tested, 0.99% active; AID 793; in the data active means inhibition above about 17%;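 further: 0% = vehicle with agonist challenge and 100% = reference antagonist with challenge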
Wee1 degr inh = inhibitors of human Wee1 degradation; 220,000 tested, 1.2% active; reporter increase, % at 5 µM; P30291; HeLa Luc-Wee1K328M stability, luciferase luminescence; 100% = proteasome inhibitor MG132 effect;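 active means activation above the mean of all tested compounds plus 3 SD, set per screening run, cut at about 8.8% in these data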;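 further: cells exposed to compound for 20 h before luminescence read; 0% = DMSO alone and 100% = MG132 at 30 µM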
NPY Y1 blocker = NPY-Y1 (human) receptor antagonism; HEK293-CNG Y1 cells, membrane potential fluorescence; NPY at EC95, then isoproterenol; inhibition, % at 3.6 µM; AID 1040; 200,000 tested, 1% active;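 active means inhibition above the campaign mean inhibition of all tested compounds plus 3 SD, cut at about 20% in these data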;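 further: 0% = DMSO wells given NPY plus isoproterenol and 100% = isoproterenol alone without NPY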
Target sequence (P25929 whole entry, looked up): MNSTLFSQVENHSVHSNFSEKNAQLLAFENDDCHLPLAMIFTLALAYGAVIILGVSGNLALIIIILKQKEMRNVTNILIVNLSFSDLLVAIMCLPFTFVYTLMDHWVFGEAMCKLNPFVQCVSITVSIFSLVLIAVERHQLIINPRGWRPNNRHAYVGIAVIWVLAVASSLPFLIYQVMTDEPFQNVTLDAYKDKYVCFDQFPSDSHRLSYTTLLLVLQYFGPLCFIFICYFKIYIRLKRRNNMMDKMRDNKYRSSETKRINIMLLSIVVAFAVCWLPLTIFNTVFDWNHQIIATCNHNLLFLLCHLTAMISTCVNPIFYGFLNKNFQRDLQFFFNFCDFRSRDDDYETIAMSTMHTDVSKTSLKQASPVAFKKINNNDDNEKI
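Material: Y1- and CNG-channel-expressing HEK293 cells / Probe or stimulus: NPY 25 nM then isoproterenol 1 µM plus Ro 20-1724 25 µM / Doses: 3.6 µM single dose, DMSO 0.4% / Schedule: compound incubation 1 h at room temperature, readout 45 min post-stimulation / Signal: membrane potential fluorescence / Benchmarks: isoproterenol-only wells as full block versus NPY-plus-isoproterenol wells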
NPY1 pot ag = potentiators or agonists of human neuropeptide Y receptor Y1; 220,000 tested, 0.37% active; P25929; NPY-Y1 expressing cells, potentiator/agonist activation; activation, % at 3.6 µM; in the data active means activation above about 33%, passing the limit was not always enough;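 further: cells stimulated with NPY at EC10 then isoproterenol at EC100; 0% = low agonist plus stimulus and 100% = saturating agonist plus stimulus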
Hsp70 activator = Hsp70 transcriptional activation, primary screen; HeLa Hsp70 promoter luciferase reporter, luminescence; scaled: vehicle 0, proteasome-inhibitor control 100%; activation, % at 10 µM; 200,000 tested, 0.04% active; AID 1203;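 active means activation above the mean across all tested compounds plus 3 SD, cutoff set per campaign, cut at about 5.5% in these data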;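 further: 100% = MG132 at 30 µM as the positive control and 0% = DMSO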
NPY2 pot ag = potentiators or agonists of human neuropeptide Y receptor Y2 | 220,000 tested, 0.45% active | cells expressing NPY-Y2, potentiator/agonist read-out | AID 1359 | activation, % at 3.6 µM | P49146; in the data active means activation above about 27%;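 further: cells stimulated with NPY near EC25 plus isoproterenol at EC100; 0% = vehicle plus submaximal agonist and 100% = vehicle plus saturating agonist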
NPY1 antag ctr = counter-screen for NPY-Y2 antagonists: human NPY-Y1 antagonism. 710 tested, 19% active. shares compounds with NPY Y2 blocker. cell-based NPY-Y1 antagonism counterscreen. inhibition, % at 3.6 µM. AID 1256; in the data active means inhibition above about 20%;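 further: cells challenged with NPY then isoproterenol with cAMP sensed through a CNG channel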
NPY2 antag conf = human NPY-Y2 antagonism, confirmation | 710 tested, 32% active | shares compounds with NPY Y2 blocker | HEK293 NPY-Y2 CNG channel, membrane potential fluorescence | inhibition, % at 2.8 µM | AID 1257;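 active means mean inhibition of triplicate wells above the hit cutoff set in the primary screen, cut at about 17% in these data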;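 further: 0% = DMSO with NPY challenge and 100% = BIIE0246 high control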
The depositor's hits bear a star; nt = no result shown.

SMILES	NPY Y2 blocker	Wee1 degr inh	NPY Y1 blocker	NPY1 pot ag	Hsp70 activator	NPY2 pot ag	NPY1 antag ctr	NPY2 antag conf
CCOCCCNC(=O)CNC(=S)N(Cc1ccccc1F)C1CCCCC1	2	0	3	-17	0	-12	nt	nt
Cc1cccc(-c2cc(C(=O)Nc3ccc4c(c3)OCCO4)c3ccccc3n2)c1	26*	1	3	-76	0	-34	26*	43*
CN(C)CC(O)CN1C(=O)NC(C)(C)C1=O (stereo not given)	nt	-2	-5	26	0	-9	nt	nt
Cc1cc(OCC(=O)O/N=C(\N)c2ccccc2)ccc1Cl	19*	3	10	-10	0	-4	7	10
CC/C(=N/N=C(\CC)c1ccccc1)c1ccccc1	2	3	0	-8	0	9	nt	nt
Cc1ccc(-c2nnc(/C=C/c3ccccc3)o2)cc1	20*	0	6	-10	0	-9	7	10
CC(C)C(OC(=O)c1cccs1)C(=O)NCc1ccc2c(c1)OCO2 (stereo not given)	nt	-3	6	-2	0	-21	nt	nt
O=C1OCc2cc(NC(=O)C3CCCO3)ccc21 (stereo not given)	2	0	5	-3	0	8	nt	nt
COC(=O)c1nn(-c2ccccc2)nc1-c1nn(-c2ccccc2)nc1C(=O)OC	4	0	3	-8	0	-8	nt	nt
O=C(Cn1c(N2CCN(c3ccccc3)CC2)nc2ccccc21)c1ccccc1	18*	0	-4	4	0	2	-4	-5
CCOC(=O)N(NC(=O)C(O)(CC(C)C)CC(C)C)c1ccccc1	8	6	13	-13	0	-3	nt	nt
Cc1c(NC(=O)CN2CCC(C(N)=O)CC2)cccc1[N+](=O)[O-]	nt	-3	2	-3	0	-2	nt	nt
CSc1nc2ccc(NC(=O)c3c(-c4ccccc4)noc3C)cc2s1	nt	-3	nt	6	nt	-28	nt	nt
COC(=O)c1ccc(C(=O)OC)c(-n2c(=O)c3ccccc3c3ccccc3c2=O)c1	19*	0	0	23	0	11	8	16
COCCCn1c(=N)c(C(=O)NCc2ccc3c(c2)OCO3)cc2c(=O)n3ccccc3nc21	20*	1	17	7	0	-9	14	9
Cc1nc(SC2CC(=O)N(c3ccccc3)C2=O)nc2c1CCCC2 (stereo not given)	21*	4	19	-15	0	-31	17	14
COC(=O)c1c(-c2ccc(F)cc2)csc1NC(=O)c1ccco1	25*	6	11	-6	0	-10	11	12
O=C(NC1CCCC1)C(c1ccsc1)N(CCc1ccccc1)C(=O)Cc1cccs1 (stereo not given)	34*	4	8	4	0	13	21*	13
CC(C)CCNC(=O)CN(C(=O)CCC(=O)Nc1ccccn1)c1ccc(F)c(Cl)c1	nt	1	1	-7	0	17	nt	nt
O=C(NC1CCCCC1)c1ccc(S(=O)(=O)c2ccccc2)cc1	nt	-3	5	12	0	-2	nt	nt
Cc1ccc(Cl)cc1N1CCN(C(=O)c2cc3c(=O)[nH]c4ccccc4c3n2C)CC1	8	-1	-1	-3	0	-8	nt	nt
Cc1c(C(=O)Nc2nc3ccccc3[nH]2)oc2ccc(Br)cc12	19*	0	-1	-6	0	-19	12	14
O=c1[nH]c2ccccc2nc1/C=C/c1ccc(F)cc1	nt	2	-3	9	0	-7	nt	nt
O=C1CCCC2=C1C(c1ccncc1)c1c(nc(SCc3ccccc3Cl)[nH]c1=O)N2 (stereo not given)	2	0	-1	-5	0	-6	nt	nt
Cc1ccc(NC(=O)c2cc(N(C)C)ccc2[P+](=O)O)cc1	21*	2	3	1	0	6	5	0
SMILES	NPY Y2 blocker	Wee1 degr inh	NPY Y1 blocker	NPY1 pot ag	Hsp70 activator	NPY2 pot ag	NPY1 antag ctr	NPY2 antag conf
O=C(CSc1nnc(SCc2ccccc2)s1)N/N=C/c1c(Cl)cccc1Cl	26*	8	2	-20	0	-12	13	16
CCOc1ccc(-n2c(SCc3nc(-c4cccs4)no3)nnc2-c2ccncc2)cc1	18*	0	18	-52	0	-2	17	14
COc1cc(/C=N/NC(N)=O)ccc1OCC(=O)Nc1ccc(C)c(C)c1	18*	-1	-1	-14	0	-16	11	34*
CC(C)c1ccc(-c2nnn(Cc3nc4ccccc4s3)n2)cc1	23*	-2	16	-60	0	-24	16	23*
CC(C)n1c(C(=O)OCC(=O)NCc2ccc3c(c2)OCO3)cc2sccc21	22*	4	6	-28	0	-3	8	8
COc1ccc(-n2c(COc3cccc4ccccc34)nnc2SCC#N)cc1	18*	-1	16	-17	0	-3	6	6
Cc1csc(C(C#N)C(=O)c2cc3ccccc3o2)n1 (stereo not given)	-1	3	4	-1	0	5	nt	nt
Cc1cc(Oc2ccc(-c3ccccc3)cc2)n2ncnc2n1	20*	4	4	-1	0	-5	0	3
CCCSC(=O)N(CC)CC(=O)Nc1c(CC)cccc1CC	20*	2	18	-23	0	-24	nt	nt
O=C(CN(c1cccc(C(F)(F)F)c1)S(=O)(=O)c1ccc(Cl)c([N+](=O)[O-])c1)NCc1ccccc1Cl	0	2	-7	36	0	23	nt	nt
COc1ccc(/C=C/C(=O)NC(C)CCc2ccccc2)cc1 (stereo not given)	22*	3	19	2	0	3	11	7
COCCOC(=O)c1[nH]c2c(c1C)C(=O)CC(c1ccco1)C2 (stereo not given)	32*	7	9	3	0	9	-3	5
CCOC(=O)N1CCC(NC(=O)CSCc2nc(-c3cccc(OC)c3)oc2C)CC1	24*	-1	-3	12	0	6	2	2
COc1cccc(CNC(=O)C2CCN(Cc3cnn(-c4ccccc4)c3-n3cccc3)CC2)c1	12	8.9*	14	-13	-1	-25	nt	nt
CCOC(=O)c1c(CSC(=N)N)n(-c2ccc(Br)cc2)c2cc(Br)c(OC(C)=O)cc12	26*	6	-3	81*	0	74*	14	16
Cc1cc(C)n(Cc2ccc(C(=O)NCc3ccco3)o2)n1	-2	3	-4	13	0	5	nt	nt
COC(=O)c1cc(C(=O)NCCCN2CCOCC2)cc([N+](=O)[O-])c1	nt	2	0	1	0	-2	nt	nt
